# In article PMC6955414 (British Journal of Clinical Pharmacology, 2019):
# Read-outs that look alike come from different tables or passages of the source.
# Columns and labels:
# [1] = type: in vivo, human; conditions: for AUC0–inf, geometric mean / Cmax, geometric mean / AUC_% Extrap / CL/F / Cmax / T1/2 / Tmax / Vz/F / median Tmax: single 200 μg s.c.; for AUC_% Extrap / CL/F / Cmax / T1/2 / Tmax / Vz/F: mean ± SD
# In short: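 Open-label phase I study in renally impaired and matched normal-function adults (CLcr ≥90 mL/min), with or without T2DM. A single abdominal s.c. injection was given at 08:00, followed by a standard breakfast. […] Parameters came from noncompartmental analysis; log-transformed AUC0–inf ratios to the normal group were given with 90% CI.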
# [2] = Safety evaluation; type: in vivo, human
# In short: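 Single abdominal s.c. 200 μg dose given fasting on day 1. Monitoring covered adverse events, vital signs, physical examination, fasting venous glucose, blood and urine routine, blood biochemistry and 12-lead ECG. Assessments were at 24, 144, 312 and 720 h post-dose. The safety set comprised all dosed subjects with post-dose safety data.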
# [3] = cited from earlier work
# [4] = Mild impairment (n=8), single 200 μg s.c.
# [5] = Moderate impairment (n=8), single 200 μg s.c.
# [6] = Normal renal function (n=10), single 200 μg s.c.
# [7] = all groups (26 subjects), single 200 μg s.c.
substance,measurement,setting,value
Polyethylene glycol loxenatide [PEX168],"AUC0–inf, geometric mean",[1]; Mild impairment (n=8),16 500 h^*ng/mL
same,"Cmax, geometric mean",[1]; Mild impairment (n=8),48.5 ng/mL
same,AUC_% Extrap,"[1]; Mild renal impairment, n=8",3.49 ± 1.32%
same,CL/F,"[1]; Mild renal impairment, n=8",0.0136 ± 0.00657 L/h
same,Cmax,"[1]; Mild renal impairment, n=8",54.1 ± 29.7 ng/mL
same,T1/2,"[1]; Mild renal impairment, n=8",117 ± 16.5 h
same,Tmax,"[1]; Mild renal impairment, n=8",123 ± 15.4 h
same,Vz/F,"[1]; Mild renal impairment, n=8",2.28 ± 1.09 L
same,"AUC0–inf, geometric mean",[1]; Moderate impairment (n = 7),29 200 h^*ng/mL
same,"Cmax, geometric mean",[1]; Moderate impairment (n = 7),73.1 ng/mL
same,AUC_% Extrap,"[1]; Moderate renal impairment, n=7",6.92 ± 1.75%
same,CL/F,"[1]; Moderate renal impairment, n=7",0.00711 ± 0.0022 L/h
same,Cmax,"[1]; Moderate renal impairment, n=7",78.1 ± 35.9 ng/mL
same,T1/2,"[1]; Moderate renal impairment, n=7",163 ± 14.7 h
same,Tmax,"[1]; Moderate renal impairment, n=7",144 ± 33.9 h
same,Vz/F,"[1]; Moderate renal impairment, n=7",1.69 ± 0.61 L
same,"AUC0–inf, geometric mean",[1]; Normal (n = 8),14 600 h^*ng/mL
same,"Cmax, geometric mean",[1]; Normal (n = 8),56.6 ng/mL
same,CL/F,"[1]; Normal renal function, n=8",0.0140 ± 0.00298 L/h
same,Tmax,"[1]; Normal renal function, n=8",114 ± 45.8 h
same,Vz/F,"[1]; Normal renal function, n=8",2.44 ± 0.56 L
same,median Tmax,[1]; mild impairment group,120 h
same,"Cmax, geometric mean ratio normal vs mild","[1]; mild impairment relative to normal renal function, 90%CI 61.5–119",85.6%
same,"AUC0–inf, geometric mean ratio normal vs mild","[1]; mild impairment relative to normal renal function, 90%CI 82.1–156",113%
same,AUC0–inf increase compared to the normal group,[1]; mild renal impairment,13.1%
same,Cmax reduction compared to the normal group,[1]; mild renal impairment,14.3%
same,median Tmax,[1]; moderate impairment group,144 h
same,"Cmax, geometric mean ratio normal vs moderate","[1]; moderate impairment relative to normal renal function, 90%CI 91.7–182",129%
same,"AUC0–inf, geometric mean ratio normal vs moderate","[1]; moderate impairment relative to normal renal function, 90%CI 144–280",201%
same,AUC0–inf increase compared to the normal group,[1]; moderate renal impairment,100.7%
same,Cmax increase compared to the normal group,[1]; moderate renal impairment,29.1%
same,median Tmax,[1]; normal group,96 h
same,"Treatment-emergent AE: Abdominal discomforts, %",[2]; [4],0%
same,"Treatment-emergent AE: Acute kidney injury, %",[2]; [4],0%
same,"Treatment-emergent AE: Anaemia, %",[2]; [4],0%
same,"Treatment-emergent AE: Bloating, %",[2]; [4],25%
same,"Treatment-emergent AE: Hiccup, %",[2]; [4],12.5%
same,"Treatment-emergent AE: Increased white blood cell count, %",[2]; [4],0%
same,"Treatment-emergent AE: Nausea, %",[2]; [4],50%
same,"Treatment-emergent AE: Oropharyngeal discomfort, %",[2]; [4],12.5%
same,"Treatment-emergent AE: Overall AEs, %",[2]; [4],87.5%
same,"Treatment-emergent AE: Retching, %",[2]; [4],0%
same,"Treatment-emergent AE: Vomiting, %",[2]; [4],50%
same,"Treatment-emergent AE: Abdominal discomforts, %",[2]; [5],0%
same,"Treatment-emergent AE: Acute kidney injury, %",[2]; [5],12.5%
same,"Treatment-emergent AE: Anaemia, %",[2]; [5],12.5%
same,"Treatment-emergent AE: Bloating, %",[2]; [5],0%
same,"Treatment-emergent AE: Hiccup, %",[2]; [5],12.5%
same,"Treatment-emergent AE: Increased white blood cell count, %",[2]; [5],12.5%
same,"Treatment-emergent AE: Nausea, %",[2]; [5],62.5%
same,"Treatment-emergent AE: Oropharyngeal discomfort, %",[2]; [5],0%
same,"Treatment-emergent AE: Overall AEs, %",[2]; [5],87.5%
same,"Treatment-emergent AE: Retching, %",[2]; [5],12.5%
same,"Treatment-emergent AE: Vomiting, %",[2]; [5],50%
same,"Treatment-emergent AE: Abdominal discomforts, %",[2]; [6],10%
same,"Treatment-emergent AE: Acute kidney injury, %",[2]; [6],0%
same,"Treatment-emergent AE: Anaemia, %",[2]; [6],0%
same,"Treatment-emergent AE: Bloating, %",[2]; [6],50%
same,"Treatment-emergent AE: Hiccup, %",[2]; [6],0%
same,"Treatment-emergent AE: Increased white blood cell count, %",[2]; [6],0%
same,"Treatment-emergent AE: Nausea, %",[2]; [6],20%
same,"Treatment-emergent AE: Oropharyngeal discomfort, %",[2]; [6],0%
same,"Treatment-emergent AE: Overall AEs, %",[2]; [6],70%
same,"Treatment-emergent AE: Retching, %",[2]; [6],0%
same,"Treatment-emergent AE: Vomiting, %",[2]; [6],0%
same,"AE: gastrointestinal disorders, subjects",[2]; [7],80.8%
same,"AE: laboratory tests, subjects",[2]; [7],42.3%
same,"AE: metabolism and nutrition disorders, subjects",[2]; [7],42.3%
same,"Treatment-emergent AE: gastrointestinal disorders, subjects","[2]; all groups, single 200 μg s.c., including nausea, vomiting and bloating",80.8%
same,Tolerability,"[2]; single dose of 200 μg, patients with mild-to-moderate renal impairment",well tolerated
exenatide,in vivo half-life,[3],2 to 3 h
